STAT3 activator: STAT3 signaling activation. U3A cells, IL-6 STAT3-luciferase reporter, luminescence; 100% = signal with IL-6 EC80 alone. activation (% of control), % at 5.6 µM. actives 0.91% (n = 190,000). AID 871;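 active means activation above the screen-wide mean of compound activation plus 3 SD, cut at about 130% in these data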;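 further: 0% = background luminescence of wells with medium and substrate only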
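Material: STAT3-luciferase reporter U3A cells; Probe or stimulus: IL-6 (33 ng/mL); Incubation: compound pre-incubation 1 h before IL-6, then 6 h stimulation at 37 °C; Technique: luminescence from STAT3-driven luciferase reporter; Evaluation: % activation versus median of IL-6-stimulated wells; Controls: IL-6-only high control.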
STAT1 inh: STAT1 signaling inhibition. NIH 3T3 STAT1-luciferase reporter, IFN-gamma, luminescence. inhibition, % at 5.5 µM. actives 0.35% (n = 200,000). AID 920;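 active means inhibition above a set limit, the mean inhibition across all tested compounds plus 3 SD, cut at about 34% in these data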;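 further: 0% = IFN-gamma with DMSO and 100% = IFN-gamma with 300 µM nifuroxazide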
NF-kB expr up: compounds increasing NF-kB expression in human neuronal cells | NF-kB reporter expression; stronger effect = higher value | fold change at 12.5 µM | actives 1.6% (n = 190,000) | AID 1239; in the data active means fold change above about 3.3
STAT3 blocker: reduces IL-6 driven STAT3 reporter signal. inhibition, % at 5.5 µM. U3A cells, IL-6 STAT3-luciferase reporter, luminescence; host cell line lacks STAT1. actives 0.89% (n = 190,000);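 active means inhibition above the mean inhibition across all screened compounds plus 3 SD, cut at about 44% in these data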;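 further: 0% = DMSO only wells and 100% = 100 µM nifuroxazide control wells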
STAT1 activator: STAT1 signaling activation | NIH 3T3 STAT1-luciferase reporter, IFN-gamma, luminescence; 100% = IFN-gamma alone, no compound | activation (% of control), % at 5.5 µM | actives 2.6% (n = 200,000) | AID 932;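 active means activation above the screen-wide mean activation plus 3 SD, cut at about 130% in these data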;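 further: raw ratio to IFN-gamma control signal so 100% means no change and 0% no light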
APP 5'UTR act: APP 5'UTR luciferase reporter activation. actives 1% (n = 190,000). AID 1276. activation, % at 2 µM. SH-SY5Y APP 5'UTR luciferase reporter, luminescence; zero percent = DMSO vehicle wells;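 active means activation above a set limit, based on mean plus 3 SD of controls, cut at about 140% in these data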
* marks the source's active call; other numbers are inactive results; . = no result given. A selection: hits, their analogues and other compounds. The true share with any hit is near 4.9%.

SMILES | STAT3 activator | STAT1 inh | NF-kB expr up | STAT3 blocker | STAT1 activator | APP 5'UTR act
CCC(=O)Nc1c(C(=O)Nc2ccc3c(c2)OCCO3)oc2ccccc12 | 77 | -51 | 1.9 | 34 | 144* | 123
Cc1ccc(C(=O)CSc2nnc3ccccn23)c(C)c1 | 93 | -24 | 4.1* | 13 | 119 | 167*
O=C(CN1CCCC1)Nc1ccc(NC(=O)Nc2ccccc2)cc1 | 102 | -34 | 1.7 | 1 | 131* | 51
CCCCCN(C(=O)NC(=O)Nc1ccc(C)cc1)S(=O)(=O)c1ccccc1 | 96 | -2 | 1 | 0 | 102 | 6
c1ccc(-c2nc(-c3ccccn3)no2)cc1 | 20 | 62* | 1.8 | 98* | 47 | 64
Cc1ccc(C(=O)c2cc3ccccc3o2)cc1C | 107 | -40 | 3.7* | -4 | 136* | 127
CC(=O)c1cccc(NC(=O)COC(=O)[C@@H](NC(=O)OCc2ccccc2)C(C)C)c1 | 106 | 7 | 0.92 | -1 | 94 | 2
[O-]/C(=C(\C(=S)Nc1ccc(SC(F)F)cc1)[n+]1ccccc1)c1ccc(Cl)cc1Cl | 88 | 1 | 4.7* | 16 | 98 | 3
COc1ccccc1N1CCN(/N=C/C=C\c2ccco2)CC1 | 107 | -41 | 4* | -8 | 137* | 73
Cc1ccc2[nH]c(=O)cc(C(=O)OCC(=O)c3ccccc3)c2c1 | 109 | -2 | 1.1 | -12 | 102 | -8
O=C(Nc1ccc(F)cc1)c1nsc(Cl)c1Cl | 130 | -47 | 5* | -32 | 138* | 127
Cc1ccc(NC(=O)c2cccs2)cc1 | 101 | -34 | 2.9 | 1 | 131* | 75
CC(=O)N1CC(=O)N=C1SCC(=O)Nc1nc(C)c(-c2ccccc2)s1 | 101 | 22 | 1.5 | 1 | 79 | 2
O=C1c2cccc(Cl)c2C(=O)c2c1cccc2N1CCCC1 | 137* | 8 | . | -29 | 100 | 11
COc1ccc(C(=O)Nc2nnc(-c3cccs3)s2)cc1 | 157* | -23 | 3.3* | -72 | 122 | 47
Cc1[nH]c2ccccc2c1C(=O)CSC(=S)N(C)C | 99 | -33 | 1.6 | 4 | 130* | 27
COC(=O)c1ccc(CNC(=O)COC(=O)CC23CC4CC(CC(Br)(C4)C2)C3)cc1 | 108 | -12 | 1.2 | -6 | 111 | -2
COc1ccc(NC(=O)C=C(C)C)cc1Cl | 93 | -27 | 4.7* | 11 | 125 | 153*
Cc1ccc(C(=O)NCC(=O)OCC(=O)c2ccc3c(c2)NC(=O)CO3)cc1C | 110 | -4 | 1.3 | -11 | 102 | 0
Cc1ccc(Cn2ncc3c(N4CCN(C5CCCC5)CC4)ncnc32)cc1 | 97 | 6 | 0.98 | 4 | 95 | 7
Nc1c(S(=O)(=O)c2ccccc2)csc1C(=O)O | 104 | 4 | 1.1 | -3 | 96 | 5
CCCCOc1ccc(-c2ncc(Cl)cn2)cc1 | 91 | -24 | 3.7* | 14 | 122 | 12
CCc1nnc(NC(=O)c2oc3cc(C)c(C)cc3c2C)s1 | 91 | 0 | 1.4 | 12 | 100 | 17
COC(=O)c1ccc(/C=N\N2CCN(Cc3ccc(C)cc3)CC2)cc1 | 94 | 1 | 1 | 12 | 99 | -3
CCn1cc(-c2cc(C(=O)O)c3ccccc3n2)c(C)n1 | 96 | 3 | 1.3 | 6 | 97 | -23
SMILES | STAT3 activator | STAT1 inh | NF-kB expr up | STAT3 blocker | STAT1 activator | APP 5'UTR act
COc1ccc(-c2nnc(SCc3ccccc3F)o2)cc1 | 101 | -46 | 7.7* | 1 | 142* | 157*
C=CCNc1nnc(Cl)c2ccccc12 | 95 | 1 | 1.2 | 15 | 101 | -1
COc1cc(OC)cc(-c2nc(-c3ccc(Br)cc3)no2)c1 | 91 | -1 | 1.8 | 13 | 101 | -5
Cc1cc(C)nc(N2CCCC(C(=O)NCc3ccccc3F)C2)n1 (configuration not stated) | 100 | 5 | 0.97 | 6 | 95 | 1
COc1cccc2sc(NNC(=O)COc3ccccc3)nc12 | 100 | -4 | 1.1 | 7 | 102 | 12
Cc1ccc(-c2nc(-c3ccccn3)no2)cc1Cl | 15 | 79* | 0.59 | 99* | 28 | 159*
COc1ccc(/C=N/NC(=O)c2ccoc2C)cc1OC | 95 | -36 | 1.6 | 4 | 132* | 26
O=C(NC(=S)Nc1ccc(N2CCOCC2)cc1)c1cncc(Br)c1 | 85 | 9 | 1.1 | 22 | 92 | 16
COc1ccc(CCn2ccc(O)c(Cc3c(F)cccc3Cl)c2=O)cc1OC | 97 | -10 | 1.2 | 14 | 107 | 19
Cc1cc(C(=O)COC(=O)c2ccc(O)cc2)c(C)n1Cc1ccco1 | 108 | -49 | 4.4* | -12 | 149* | 164*
O=C(CNC(=O)c1cccs1)c1ccc(F)cc1 | 70 | -23 | 4* | 39 | 128 | 158*
Cc1ccc(C(=O)Nc2sc3c(c2C#N)CCCCC3)cc1C | 121 | -37 | 1.3 | -21 | 134* | 31
COc1ccc2c(c1)c1nnc(SCC(=O)N3C(C)CCCC3C)nc1n2C (configuration not stated) | 95 | -5 | 0.43 | 8 | 105 | 7
COC(=O)CCCNC(=O)c1ccc2[nH]c(C)c(C)c2c1 | 93 | 3 | 1 | 14 | 97 | 10
COc1ccc(C(=O)Nc2cc(OC)cc(OC)c2)cc1 | 81 | -34 | 2.5 | 24 | 132* | 125
O=C(Nc1cccc(-c2nnc(-c3ccccc3)o2)c1)C1CCCCC1 | 79 | -36 | 1.4 | 26 | 141* | 20
CCc1ccc(-c2cc(C(=O)Nn3cnnc3)c3ccccc3n2)cc1 | 32 | 64* | 4.3* | 82* | 41 | 60
COc1ccc(/C=C/C(=O)N2CCN(S(=O)(=O)c3ccccc3)CC2)cc1OC | 97 | -43 | 0.89 | 9 | 138* | 7
COC(=O)Cc1c(C)c2ccc(OCC(C)=O)c(C)c2oc1=O | 112 | -26 | 1.8 | -12 | 130* | 32
O=c1[nH]c2ccccc2nc1CCc1ccccc1 | 92 | -52 | 1.1 | 12 | 145* | 15
Cn1c(=N)n(CC(=O)c2cccs2)c2ccccc21 | 137* | -36 | 3.9* | -36 | 134* | 160*
CC(=O)Nc1ccc(Oc2cc(NC(C)=O)cc([N+](=O)[O-])c2)cc1 | 103 | 2 | 1.1 | 0 | 97 | 14
CN1CCN(CC(=O)N2c3ccccc3C(C)(c3ccc(Cl)cc3)CC2(C)C)CC1 (configuration not stated) | 107 | -3 | 2.4 | -1 | 102 | -3
Cc1nc2ccc(NC(=O)c3cccnc3)cc2s1 | 96 | -11 | 1.1 | 12 | 109 | 13
O=C(Nc1ccccc1)Nc1ccc(Br)cc1F | 89 | -33 | 1.8 | 12 | 130* | 81

Screens as filed in PubChem BioAssay.
